In ChEMBL document CHEMBL4138048, “Synthesis of substituted 2H-benzo[e]indazole-9-carboxylate as a potent antihyperglycemic agent that may act through IRS-1, Akt and GSK-3β pathways” (Medchemcomm, 2017):
The source made the active and inactive calls. The rule behind the calls is not given here.

Tests used:
L6 = assay: Stimulation of [3H]2-deoxyglucose uptake in rat L6 cells at 10 uM incubated for 16 hrs by scintillation counting method; type: functional, cell-based
How it was run: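 L6 myotubes incubated with the compound […]; insulin at 100 nM for 20 min served as the positive control. Uptake of ³H-2-deoxyglucose measured and expressed as fold stimulation relative to the control condition.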

Mus musculus [1] = assay: Antihyperglycemic activity in db/db mouse assessed as reduction in fasting blood glucose level at 10 mg/kg, po qd for 15 days; type: functional; parameters: scale not given: the % may be the effect or the level left
How it was run: (§1)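 db/db mice given 3, 10 or 30 mg/kg orally once a day for 15 consecutive days, alongside vehicle controls. Serum triglyceride, total cholesterol, HDL-C and insulin measured, along with fasting blood glucose. Expressed as mean % change in 5 animals per group versus control.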

Mus musculus [2] = assay: Antihyperglycemic activity in db/db mouse assessed as improvement on glucose tolerance by measuring blood glucose AUC level at 10 mg/kg, po qd for 10 days by oral glucose tolerance test; type: functional
How it was run: (§2)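 db/db mice dosed orally once daily for 15 consecutive days at 3, 10 or 30 mg/kg, with vehicle controls and pioglitazone at 10 mg/kg. Oral glucose tolerance tests on day 10 and day 15. Overall improvement in glucose tolerance calculated against vehicle control. Mean % change in 5 animals per group.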

Mus musculus [3] = assay: Antihyperglycemic activity in db/db mouse assessed as increase in HDL-C level at 10 mg/kg, po qd for 15 days; type: functional; how it was run: as §1
Mus musculus [4] = assay: Antihyperglycemic activity in db/db mouse assessed as reduction in insulin level at 10 mg/kg, po qd for 15 days; type: functional; parameters: scale not given: the % may be the effect or the level left; how it was run: as §1
Mus musculus [5] = assay: Antihyperglycemic activity in db/db mouse assessed as reduction in blood glucose level at 10 mg/kg, po qd and measured on day 4 by oral glucose tolerance test; type: functional, organism-based
How it was run: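 Type 2 diabetic db/db mice dosed orally once a day for 15 days at 3, 10 or 30 mg/kg, with pioglitazone at 10 mg/kg as standard. Blood glucose measured daily and profile compared with vehicle-treated animals. Mean % change in 5 animals per group.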

Mus musculus [6] = assay: Antihyperglycemic activity in db/db mouse assessed as reduction in cholesterol level at 10 mg/kg, po qd for 15 days; type: functional; parameters: scale not given: the % may be the effect or the level left; how it was run: as §1
Mus musculus [7] = assay: Antihyperglycemic activity in db/db mouse assessed as reduction in triglyceride level at 10 mg/kg, po qd for 15 days; type: functional; parameters: scale not given: the % may be the effect or the level left; how it was run: as §1
Mus musculus [8] = assay: Antihyperglycemic activity in db/db mouse assessed as improvement on glucose tolerance by measuring blood glucose AUC level at 10 mg/kg, po qd for 15 days by oral glucose tolerance test; type: functional; how it was run: as §2

| Structure (SMILES) | Activity (L6) | Activity (Mus musculus [1]) [%] | Activity (Mus musculus [2]) [%] | Activity (Mus musculus [3]) [%] | Activity (Mus musculus [4]) [%] | Activity (Mus musculus [5]) | Activity (Mus musculus [6]) [%] | Activity (Mus musculus [7]) [%] | Activity (Mus musculus [8]) [%] |
| --- | --- | --- | --- | --- | --- | --- | --- | --- | --- |
| COC(=O)c1c(SC)cc(-c2ccc(Br)cc2)c2c1-c1cn(-c3ccccc3)nc1CC2 | inactive |  |  |  |  |  |  |  |  |
| COC(=O)c1c(SC)cc(-c2ccc3ccc4cccc5ccc2c3c45)c2c1-c1cn(-c3ccccc3)nc1CC2 | inactive |  |  |  |  |  |  |  |  |
| CCc1ccc(CCOc2ccc(CC3SC(=O)NC3=O)cc2)nc1 (stereo not given) [PIOGLITAZONE] |  | 59.1 | 34.8 | 23.9 | 58.1 | Active | 15.1 | 9.58 | 45.4 |
